A short description of test [1]: Tested for affinity constant against M4 muscarinic receptor in NG 108-15 cell homogenates using [3H]NMS. It counts as cell-based.
Test [2] has as its target Muscarinic acetylcholine receptor M3 (Rattus norvegicus, UniProt P08483). In words: Tested for affinity constant against M3 muscarinic receptor in rat submaxillary gland using [3H]NMS. It counts as tissue-based.
Test [3] concerns the target T1, Muscarinic acetylcholine receptor M3 (Cavia porcellus, UniProt Q8VH26). In words: Antagonistic activity against M3 muscarinic receptor in guinea pig left ileum derived by plotting log(DR - 1) vs log[antagonist]. It counts as functional, tissue-based. The note with it: read-out: pA2 (converted). A digest of the protocol: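 Guinea pig tissue. Ileum: terminal segments about 2 cm, 1 g tension, 37 °C, Tyrode solution, isotonic recording. Carbachol dose–response curves (0.01–0.5 μM) at 30 min intervals, second curve as control. Repeated after 60 min antagonist incubation. Dose ratios at agonist EC50, one to six antagonist concentrations, each tested 4–8 times. pA2 from Schild plot of log(DR−1); mean ± SE.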

The target in test [4] is T2, Muscarinic acetylcholine receptor M1 (Rattus norvegicus, UniProt P08482).
T2 sequence (P08482 whole entry): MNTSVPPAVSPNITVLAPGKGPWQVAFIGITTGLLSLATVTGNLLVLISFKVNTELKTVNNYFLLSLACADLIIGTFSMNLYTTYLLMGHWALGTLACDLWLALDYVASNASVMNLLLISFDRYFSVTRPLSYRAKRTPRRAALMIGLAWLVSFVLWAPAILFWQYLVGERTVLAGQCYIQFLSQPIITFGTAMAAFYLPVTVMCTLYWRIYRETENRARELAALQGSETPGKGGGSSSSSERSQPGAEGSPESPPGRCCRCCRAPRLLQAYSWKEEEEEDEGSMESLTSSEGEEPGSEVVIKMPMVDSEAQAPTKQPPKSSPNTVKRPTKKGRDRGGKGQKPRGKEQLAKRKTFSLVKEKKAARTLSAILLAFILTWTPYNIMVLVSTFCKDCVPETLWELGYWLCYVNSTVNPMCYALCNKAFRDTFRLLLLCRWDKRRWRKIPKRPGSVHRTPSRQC
As to the kind of experiment: Tested for affinity constant against M1 muscarinic receptor in rat cortex using [3H]pirenzepine.

The target in test [5] is T3, Muscarinic acetylcholine receptor M2 (Rattus norvegicus, UniProt P10980).
T3 sequence (P10980 whole entry): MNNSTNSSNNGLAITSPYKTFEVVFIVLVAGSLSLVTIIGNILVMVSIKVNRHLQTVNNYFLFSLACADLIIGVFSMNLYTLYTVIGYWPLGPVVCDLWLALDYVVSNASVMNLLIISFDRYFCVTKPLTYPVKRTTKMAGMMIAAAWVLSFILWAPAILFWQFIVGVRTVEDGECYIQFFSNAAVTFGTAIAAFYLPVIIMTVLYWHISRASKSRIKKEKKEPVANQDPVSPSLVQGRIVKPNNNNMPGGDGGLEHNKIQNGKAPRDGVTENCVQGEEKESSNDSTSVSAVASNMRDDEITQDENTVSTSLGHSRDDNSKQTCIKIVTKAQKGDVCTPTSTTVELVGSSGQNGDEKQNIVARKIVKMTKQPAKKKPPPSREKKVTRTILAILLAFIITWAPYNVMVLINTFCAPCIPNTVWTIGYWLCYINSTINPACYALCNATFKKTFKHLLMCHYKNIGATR
In words: Tested for affinity constant against M2 muscarinic receptor rat heart using [3H]-NMS.

The target in test [6] is Muscarinic acetylcholine receptor M2 (Cavia porcellus). In words: Antagonistic activity against M2 muscarinic receptor in guinea pig left atrium derived by plotting log(DR - 1) vs log[antagonist]. The following applies: read-out: pA2 (converted).
Test [7] relates to Muscarinic acetylcholine receptors M2 & M3 (Cavia porcellus). As to the kind of experiment: Selectivity ratio is the antilog of the difference between the pA2 values at guinea pig left atrium and ileum muscarinic receptors.
Test [8] addresses T1, Muscarinic acetylcholine receptor M3. As to the kind of experiment: Antagonistic activity against M3 muscarinic receptor in guinea pig left ileum derived by plotting log(DR - 1) vs log[antagonist]; inactive up to a concentration of 10. It counts as functional, tissue-based. The note with it: read-out: pA2 (converted). A digest of the protocol:
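Guinea pig ileum segments at 37 °C in Tyrode solution, isotonic recording. Carbachol dose–response curves were run before and after 60 min antagonist incubation. Compounds were tested up to 10 μM antagonist, and inactivity was scored up to that concentration.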

Test [9] deals with Muscarinic acetylcholine receptor M3 (Rattus norvegicus) (UniProt P08483). As to the kind of experiment: Inhibitory activity against M3 muscarinic receptor binding in rat submaxillary gland by [3H]NMS at 10 uM concentration. Format: tissue-based. A digest of the protocol: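 Rat submaxillary gland homogenate. […] Nonspecific binding defined with 10 μM atropine. Percent inhibition of specific binding scored, with IC50 not derivable when inhibition stayed below 50%.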

The Ki is the dissociation constant of the complex between target and ligand, obtained from inhibition or displacement. Read a low Ki as higher affinity. As a reminder, the inhibition is the percentage by which the read-out fell short of the control. Lower therefore signals a weak effect.

The structures appear in SMILES notation. Some results are limits rather than exact numbers.

Chain of Muscarinic acetylcholine receptor M3 (Rattus norvegicus, UniProt P08483) (P08483 whole entry): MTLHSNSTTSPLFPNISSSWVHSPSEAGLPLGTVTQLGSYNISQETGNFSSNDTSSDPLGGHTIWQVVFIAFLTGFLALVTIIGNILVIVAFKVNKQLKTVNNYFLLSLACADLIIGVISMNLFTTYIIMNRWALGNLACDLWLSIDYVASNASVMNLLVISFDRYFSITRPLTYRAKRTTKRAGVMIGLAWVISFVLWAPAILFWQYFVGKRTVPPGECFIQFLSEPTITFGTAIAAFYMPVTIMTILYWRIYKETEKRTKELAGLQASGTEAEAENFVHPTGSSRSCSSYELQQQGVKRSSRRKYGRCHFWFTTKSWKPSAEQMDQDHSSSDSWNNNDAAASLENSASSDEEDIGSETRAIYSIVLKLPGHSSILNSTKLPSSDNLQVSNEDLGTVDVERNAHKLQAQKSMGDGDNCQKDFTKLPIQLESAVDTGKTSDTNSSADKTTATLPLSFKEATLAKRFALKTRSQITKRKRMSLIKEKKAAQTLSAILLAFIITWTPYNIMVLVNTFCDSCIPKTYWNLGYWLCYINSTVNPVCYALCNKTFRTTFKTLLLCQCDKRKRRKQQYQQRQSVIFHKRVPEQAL
T1 sequence (Q8VH26 whole entry): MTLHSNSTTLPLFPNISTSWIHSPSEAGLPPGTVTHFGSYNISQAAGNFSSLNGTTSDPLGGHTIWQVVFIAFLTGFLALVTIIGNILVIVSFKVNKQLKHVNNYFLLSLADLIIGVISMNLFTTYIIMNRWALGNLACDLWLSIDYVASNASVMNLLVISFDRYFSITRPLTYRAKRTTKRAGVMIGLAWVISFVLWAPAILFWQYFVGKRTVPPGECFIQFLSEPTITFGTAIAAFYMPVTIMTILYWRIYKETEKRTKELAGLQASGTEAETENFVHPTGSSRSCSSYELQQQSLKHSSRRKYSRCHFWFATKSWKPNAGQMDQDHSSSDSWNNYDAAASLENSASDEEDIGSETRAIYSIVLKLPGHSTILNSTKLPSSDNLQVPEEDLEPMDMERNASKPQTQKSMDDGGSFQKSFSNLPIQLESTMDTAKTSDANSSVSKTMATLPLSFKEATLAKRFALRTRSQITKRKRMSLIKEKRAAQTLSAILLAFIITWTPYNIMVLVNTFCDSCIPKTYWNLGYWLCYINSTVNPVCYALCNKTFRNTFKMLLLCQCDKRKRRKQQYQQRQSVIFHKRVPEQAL
Chain of Muscarinic acetylcholine receptor M3 (Rattus norvegicus) (P08483 whole entry, looked up): as the sequence (P08483 whole entry) above

`COc1ccccc1CNCCCCCCNCCCCCCCCNCCCCCCNCc1ccccc1OC` [METHOCTRAMINE]: the “Log Ki” value in test [1] is recorded as -7.58.
As to `CN(CCCCCCN)CCCCCCCCN(C)CCCCCCNCC(=O)N1c2ccccc2C(=O)Nc2cccnc21`, the Ki in test [2] was 468 nM; in test [4], 2.69 nM. Besides, in [1], the “Log Ki” value was -7.74. In addition, the Kb in [3] was 661 nM.
On to `CN(CCCCCCN)CCCCCCCCN(C)CCCCCCN(CC(=O)N1c2ccccc2C(=O)Nc2cccnc21)CC(=O)N1c2ccccc2C(=O)Nc2cccnc21.O=C(O)C(=O)O.O=C(O)C(=O)O.O=C(O)C(=O)O.O=C(O)C(=O)O`, for which the Ki was 6760 nM in test [2], 12.9 nM in test [5] and 2.51 nM in test [4]. In addition, the “Log Ki” value in [1] is listed as -6.72. The Kb was 1550 nM in [3] and 5.89 nM in [6]. In addition, in test [7], the Ratio amounted to 260.
For the molecule `CN(CCCCCCCCN(C)CCCCCCN(CC(=O)N1c2ccccc2C(=O)Nc2cccnc21)CC(=O)N1c2ccccc2C(=O)Nc2cccnc21)CCCCCCNCC(=O)N1c2ccccc2C(=O)Nc2cccnc21` [TRIPITRAMINE], in test [1], the “Log Ki” value is on record as -7.93.
With `COc1ccccc1CNCCCCCCN(C)CCCCCCCCN(C)CCCCCCN(CC(=O)N1c2ccccc2C(=O)Nc2cccnc21)CC(=O)N1c2ccccc2C(=O)Nc2cccnc21.O=C(O)C(=O)O.O=C(O)C(=O)O.O=C(O)C(=O)O.O=C(O)C(=O)O`, the Ki is 2510 nM in [2], 18.6 nM in [5] and 15.8 nM in [4]. Moreover, the “Log Ki” value in test [1] was -7.9. The values for the Kb in [3] and in test [6] were 447 nM and 4.57 nM, respectively. For the same molecule, the Ratio in test [7] worked out at 98.
As to `CCN(CC)CCCCC1CCN(CC(=O)N2c3ccccc3C(=O)Nc3cccnc32)CC1`, the Ki in [2] was 251 nM; in test [4], 105 nM. Moreover, the “Log Ki” value in test [1] is on record as -7.82. The Kb in [3] is 100 nM.
For `COc1ccccc1CNCCCCCCNCCCCCCCCNCCCCCCN`, the Kb in test [3] is 1550 nM; in test [6], 91.2 nM. Also, the Ratio in test [7] worked out at 17.
As for `CCN(CC)CCCCCCN(CC(=O)N1c2ccccc2C(=O)Nc2cccnc21)Cc1ccccc1OC`, the Kb in test [3] was 1260 nM; in test [6], 178 nM. Further, the Ratio in [7] stood at 7.
With `CN(CCCCCCCCN(C)CCCCCCNCC(=O)N1c2ccccc2C(=O)Nc2cccnc21)CCCCCCNCC(=O)N1c2ccccc2C(=O)Nc2cccnc21`, the Ki in test [2] is 174 nM; in [5] it was 2.4 nM; in [4], 1.7 nM. In addition, in test [1], the “Log Ki” value is -8.52.
Consider `CCN(CC)CCCCCCNCC(=O)N1c2ccccc2C(=O)Nc2cccnc21`, for which the Kb is 832 nM in [3] and 251 nM in test [6]. Moreover, the Ratio in [7] amounted to 3.
As to `CCN(CC)CCCCCCNCc1ccccc1OC`, the Kb in test [8] was more than 10000 nM; in test [6], 2510 nM. Moreover, the Ratio in [7] is more than 4.
`COc1ccccc1CNCCCCCCN(C)CCCCCCCCN(C)CCCCCCNCc1ccccc1OC`: the Ratio in test [7] is 48.
`COc1ccccc1CN(CCCCCCN(C)CCCCCCCCN(C)CCCCCCNCC(=O)N1c2ccccc2C(=O)Nc2cccnc21)CC(=O)N1c2ccccc2C(=O)Nc2cccnc21.O=C(O)C(=O)O.O=C(O)C(=O)O.O=C(O)C(=O)O.O=C(O)C(=O)O` gave an inhibition in test [9] of less than 50%. Besides, in test [1], the “Log Ki” value is recorded as -8.22. Also, the Kb in test [3] was 417 nM; in [6] it was 1.58 nM. In addition, the figures for the Ki in [5] and in test [4] were 1.58 nM and 1.86 nM, respectively. Moreover, in test [7], the Ratio amounted to 260.
Take `COc1ccccc1CNCCCCCCN(C)CCCCCCCCN(C)CCCCCCNCC(=O)N1c2ccccc2C(=O)Nc2cccnc21`: the Ki in test [2] is 794 nM; in test [5], 1.7 nM; in [4], 28.2 nM. The “Log Ki” value in [1] is -7.24. The Kb was 575 nM in test [3] and 3.09 nM in test [6]. The Ratio in test [7] was determined as 190.
As for `CCCCN(CC(=O)N1c2ccccc2C(=O)Nc2cccnc21)CC(=O)N1c2ccccc2C(=O)Nc2cccnc21`, the Kb was more than 10000 nM in [8] and 1580 nM in test [6]. For the same molecule, in test [7], the Ratio is more than 6.
`COc1ccccc1CN(CCCCCCN(C)CCCCCCCCN(C)CCCCCCN(CC(=O)N1c2ccccc2C(=O)Nc2cccnc21)Cc1ccccc1OC)CC(=O)N1c2ccccc2C(=O)Nc2cccnc21.O=C(O)C(=O)O.O=C(O)C(=O)O.O=C(O)C(=O)O.O=C(O)C(=O)O`: the Ki in test [2] was 251 nM; in test [5] it was 3.72 nM; in test [4], 1.26 nM. Further, in test [1], the “Log Ki” value is given as -7.8. Besides, the Kb in test [3] is 2040 nM; in test [6], 47.9 nM. Also, in [7], the Ratio came out at 26.
Take `CN(CCCCCCN)CCCCCCCCN(C)CCCCCCN`: the Kb in test [3] was 7590 nM; in test [6], 282 nM. Also, in test [7], the Ratio turned out to be 27.
Turning to `CCN(CC)CCCCCCN(CC(=O)N1c2ccccc2C(=O)Nc2cccnc21)CC(=O)N1c2ccccc2C(=O)Nc2cccnc21`, the Kb is more than 10000 nM in test [8] and 1050 nM in test [6]. For the same molecule, the Ratio in test [7] is more than 10.
Turning to `CN(CCCCCCCCN(C)CCCCCCN(CC(=O)N1c2ccccc2C(=O)Nc2cccnc21)CC(=O)N1c2ccccc2C(=O)Nc2cccnc21)CCCCCCN(CC(=O)N1c2ccccc2C(=O)Nc2cccnc21)CC(=O)N1c2ccccc2C(=O)Nc2cccnc21.O=C(O)C(=O)O.O=C(O)C(=O)O.O=C(O)C(=O)O.O=C(O)C(=O)O`, the values for the Ki in [2], in [5] and in test [4] were 155 nM, 21.9 nM and 4.79 nM, respectively. In addition, in [1], the “Log Ki” value is reported as -7.05. For the same molecule, the results for the Kb in test [3] and in test [6] were 759 nM and 15.5 nM, respectively. Moreover, in [7], the Ratio is 49.

For the origin of these results see ChEMBL document CHEMBL1127358 (J Med Chem, 1994).
